Assay results reported in ChEMBL document CHEMBL1128731, “Furanfurin and thiophenfurin: two novel tiazofurin analogues. Synthesis, structure, antitumor activity, and interactions with inosine monophosphate dehydrogenase” (J Med Chem, 1995).

Columns and labels:
[1] = system: Mus musculus; assay: Compound was tested for ratio of survival time of treated to control mice x100 at 100 mg/kg dose; format: functional
Procedure, shortened: (§1)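 Female BD2F1 mice (8 weeks old, 20–22 g), eight per group, injected ip with 10^5 L1210 leukemia cells on day 0. Starting 24 h later, drug dissolved in 0.9% NaCl given ip once daily for 9 consecutive days. % T/C = survival time of treated/control mice × 100. Body weight change tracked from start to end of treatment.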

[2] = system: K562; assay: Compound was tested for its effect on NAD ribonucleotide levels of K562 cell at 50 uM concentration; format: functional, Homo sapiens
Procedure, shortened: (§2)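 K562 cells (1×10^7) were treated with saline or agent for 2 h at 37 °C, harvested by centrifugation and washed with cold saline. They were extracted with cold 10% trichloroacetic acid, neutralized with 0.5 M tri-n-octylamine in freon, and analyzed by HPLC. Levels are in nmol/g and expressed as % of saline control. Significance was set at p < 0.05.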

[3] = system: K562; assay: Compound was tested for its effect on UDP ribonucleotide levels of K562 cell at 100 uM concentration; format: functional, Homo sapiens; procedure, shortened: as §2
[4] = system: K562; assay: Compound was tested for its effect on GDP ribonucleotide levels of K562 cell at 100 uM concentration; format: functional, Homo sapiens; procedure, shortened: as §2
[5] = system: K562; assay: Compound was tested for its effect on IMP ribonucleotide levels of K562 cell at 50 uM concentration; format: functional, Homo sapiens; procedure, shortened: as §2
[6] = system: K562; assay: Compound was tested for its effect on ADP ribonucleotide levels of K562 cell at 50 uM concentration; format: functional, Homo sapiens; procedure, shortened: as §2
[7] = Ratio of IC50 against HL-60; format: functional
Procedure, shortened: (§3)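 Antiproliferative assay scoring [125I]-5-iodo-2'-deoxyuridine incorporation into DNA after 72 h drug–cell contact. Run on normal human bone marrow from five donors and in three assays on HL-60. Ratio is antilog(mean log IC50 or IC90) on bone marrow over the same on HL-60. Range limits are antilog(mean log IC50 ± 2SD).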

[8] = system: K562; assay: Compound was tested for its effect on NAD ribonucleotide levels of K562 cell at 10 uM concentration; format: functional, Homo sapiens; procedure, shortened: as §2
[9] = system: Mus musculus; assay: Compound was tested for ratio of survival time of treated to control mice x100 at 400 mg/kg dose; format: functional; procedure, shortened: as §1
[10] = system: Mus musculus; assay: Compound was tested for ratio of survival time of treated to control mice x100 at 6.2 mg/kg dose; format: functional; procedure, shortened: as §1
[11] = system: K562; assay: Formation of NAD analogue by compound at 100 uM concentration against human myelogenous leukemia K562; format: functional
Procedure, shortened: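 K562 cells (1×10^7/10 mL) were labeled with 185 nM [2,8-3H]adenosine for 1 h at 37 °C, then given saline or analogue for 2 h. Cells were pelleted, washed with PBS and extracted in cold 10% trichloroacetic acid. Extracts were neutralized with 0.5 M tri-n-octylamine in freon and run on SAX HPLC with ammonium phosphate buffer. Results are pmol NAD analogue per 10^9 cells.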

[12] = system: Lewis lung carcinoma cell line; assay: Inhibitory concentration against LLC Lewis lung carcinoma; format: functional, cell-based; details: Mus musculus
Procedure, shortened: (§4)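 Cells in log phase plated with a range of drug concentrations (B16 5×10^3 cells/well; P388, L1210, LLC 10^4 cells/well; HL-60, K562, LoVo 2.5×10^5 cells/well). Growth read by modified MTT after 72 h drug contact at 37 °C. IC50 taken as the concentration reducing optical absorption by 50%, from Chou regression analysis. Maximum concentration tested 200 μM.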

[13] = system: K562; assay: Compound was tested for its effect on CDP ribonucleotide levels of K562 cell at 50 uM concentration; format: functional, Homo sapiens; procedure, shortened: as §2
[14] = system: K562; assay: Compound was tested for its effect on AMP ribonucleotide levels of K562 cell at 10 uM concentration; format: functional, Homo sapiens; procedure, shortened: as §2
[15] = system: K562; assay: Compound was tested for its effect on ATP ribonucleotide levels of K562 cell at 10 uM concentration; format: functional, Homo sapiens; procedure, shortened: as §2
[16] = system: K562; assay: Compound was tested for its effect on GMP ribonucleotide levels of K562 cell at 100 uM concentration; format: functional, Homo sapiens; procedure, shortened: as §2
[17] = system: K562; assay: Compound was tested for its effect on ADP ribonucleotide levels of K562 cell at 100 uM concentration; format: functional, Homo sapiens; procedure, shortened: as §2
[18] = system: K562; assay: compound was tested for its effect on IMPDH activity against K562 cells at 10 uM concentration; format: functional, Homo sapiens
Procedure, shortened: (§5)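 K562 cells (1×10^6/mL, log phase) exposed 2 h at 37 °C to 10, 50 or 100 μM drug, or to saline. Cells washed and lysed in Tris-HCl pH 7.4/NaCl/MgCl2/NP-40/aprotinin, and the 13000g supernatant used as enzyme. Enzyme incubated 30 min at 37 °C with 286 μM [2,8-3H]IMP and 1 mM NAD. Tritium release counted; activity in nmol XMP/h/mg protein, as % of saline control.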

[19] = system: K562; assay: Compound was tested for its effect on IMPDH activity against K562 cells at 50 uM concentration; format: functional, Homo sapiens
Procedure, shortened: (§6)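 Log-phase K562 cells (1×10^6/mL) were exposed to saline or agent for 2 h at 37 °C, washed and lysed (Tris-HCl pH 7.4, NaCl, MgCl2, 0.5% NP-40, aprotinin). The cleared supernatant was incubated 30 min at 37 °C with 286 μM [2,8-3H]IMP and 1 mM NAD. Tritium release was counted by scintillation. Activity is nmol XMP/h/mg protein, also given as % of control.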

[20] = system: K562; assay: Compound was tested for its effect on IMPDH activity against K562 cells at 100 uM concentration; format: functional, Homo sapiens; procedure, shortened: as §6
[21] = system: K562; assay: Compound was tested for its effect on UMP ribonucleotide levels of K562 cell at 50 uM concentration; format: functional, Homo sapiens; procedure, shortened: as §2
[22] = system: K562; assay: compound was tested for its effect on IMPDH activity against K562 cells at 100 uM concentration; format: functional, Homo sapiens; procedure, shortened: as §5
[23] = system: K562; assay: Compound was tested for its effect on UDP ribonucleotide levels of K562 cell at 10 uM concentration; format: functional, Homo sapiens; procedure, shortened: as §2
[24] = system: Mus musculus; assay: Average weight change of mice from onset to termination of drug treatment at 100 mg/kg dose; early death due to toxicity; format: functional, organism-based; parameters: dose 100 mg/kg
Procedure, shortened: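 Female BD2F1 mice (8 weeks, 20–22 g), eight per group, injected ip with 10^5 L1210 cells on day 0. From 24 h later, drug in 0.9% NaCl was given ip once daily for 9 days. Body weight change was averaged from onset to termination of treatment. Early deaths from toxicity were recorded.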

[25] = system: K562; assay: Compound was tested for its effect on UTP ribonucleotide levels of K562 cell at 100 uM concentration; format: functional, Homo sapiens; procedure, shortened: as §2
[26] = IC90 ratio against bone marrow samples to HL-60; format: functional; procedure, shortened: as §3
[27] = system: K562; assay: Compound was tested for its effect on AMP ribonucleotide levels of K562 cell at 100 uM concentration; format: functional, Homo sapiens; procedure, shortened: as §2
[28] = system: B16; assay: Inhibitory concentration against B16 melanoma cell lines; format: functional, cell-based; details: Mus musculus; procedure, shortened: as §4
[29] = system: HL-60; assay: Inhibitory concentration against human HL-60 cell line(activity expressed as range); format: functional; procedure, shortened: as §3
[30] = system: K562; assay: Compound was tested for its effect on CDP ribonucleotide levels of K562 cell at 100 uM concentration; format: functional, Homo sapiens; procedure, shortened: as §2
[31] = system: LoVo; assay: Inhibitory concentration against LoVo human colon adenocarcinoma cell lines; format: functional, cell-based; procedure, shortened: as §4
[32] = system: K562; assay: Compound was tested for its effect on ATP ribonucleotide levels of K562 cell at 100 uM concentration; format: functional, Homo sapiens; procedure, shortened: as §2
[33] = system: K562; assay: Compound was tested for its effect on IMPDH activity against K562 cells at 10 uM concentration; format: functional, Homo sapiens; procedure, shortened: as §6
[34] = system: K562; assay: Compound was tested for its effect on UMP ribonucleotide levels of K562 cell at 100 uM concentration; format: functional, Homo sapiens; procedure, shortened: as §2

With NC(=O)c1csc([C@@H]2O[C@H](CO)[C@@H](O)[C@H]2O)c1 the T/C [1] was <100%, the Control [2] was 66% and the Control [3] was 131%. It also gave a Control [4] of 77%, a Control [5] of 594% and a Control [6] of 114%. For the same molecule, the Ratio [7] was 5.9, the Control [8] was 81% and the T/C [9] was <100%. The T/C [10] was 155%, the Formation [11] was 886 pmol/10^9 cells and the IC50 [12] was 11.2 µM. It also gave a Control [13] of 82%, a Control [14] of 156% and a Control [15] of 92%. The Control [16] was 80%, the Control [17] was 105% and the Control [18] was 56%. For the same molecule, the Activity [19] was 1.85, the Activity [20] was 1.07 and the Control [21] was 115%. The Control [22] was 22%, the Control [23] was 134% and the Change [24] was “Toxic”. For the same molecule, the Control [25] was 87%, the Ratio [26] was >10 and the Control [27] was 131%. For the same molecule, the IC50 [28] was 25.8 µM, the IC90 [29] was 8.3 µM and the Control [30] was 99%. It also gave an IC50 [31] of 102 µM, a Control [32] of 81% and an Activity [33] of 2.8. For the same molecule, the Control [34] was 107%.
